Common to all, as to assay type: functional
One experiment deals with Streptococcus pyogenes. Put plainly: Antibacterial activity against Streptococcus pyogenes MTCC 1925 assessed as zone of inhibition at 100 uL after 24 hrs by agar well-diffusion method. In a few lines:
(§1)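 Mueller-Hinton agar plates swabbed with a bacterial suspension adjusted to 1.5×10^8 CFU/ml. Each 5 mm well received 100 µl of compound, and plates were incubated at 37°C for 24 h. Chloramphenicol (30 mcg) was the positive control and DMSO the negative control. Inhibition zones around wells were measured manually, in triplicate.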
A general note: Agar diffusion results depend on both activity and mobility in agar.

A further experiment concerns Salmonella enterica. Put plainly: Antibacterial activity against Salmonella enterica MTCC 735 assessed as zone of inhibition at 100 uL after 24 hrs by agar well-diffusion method.
The test system of a further experiment is Escherichia coli. Nature of the experiment: Antibacterial activity against Escherichia coli MTCC 730 assessed as zone of inhibition at 100 uL after 24 hrs by agar well-diffusion method. In a few lines:
as §1

Experiment [1] has as its system Bacillus cereus. Nature of the experiment: Antibacterial activity against Bacillus cereus MTCC 430 assessed as zone of inhibition at 100 uL after 24 hrs by agar well-diffusion method. Put shortly:
as §1

In experiment [2] the test system is Klebsiella pneumoniae. Nature of the experiment: Antibacterial activity against Klebsiella pneumoniae MTCC 109 assessed as zone of inhibition at 100 uL after 24 hrs by agar well-diffusion method. In a few lines: as §1
The test system of experiment [3] is Bacillus cereus. Nature of the experiment: Antibacterial activity against Bacillus cereus MTCC 430 after 18 hrs by TTC staining based broth microdilution method. The conditions noted are these: MTCC 430, 18 h. Put shortly: (§2)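 Broth microdilution in Mueller-Hinton broth. 50 µl of inoculum from a 0.5 McFarland suspension was added to 50 µl of compound, giving final concentrations of 0.024–400 mg/ml in DMSO. Sealed plates were incubated at 37°C for 18 h, then 50 µl of 0.5% TTC was added for 1 h in the dark. MIC was the lowest concentration with no visible growth (well stays clear). Triplicate; mean ± SD.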
Background: In broth dilution the organism is exposed to a series of concentrations in liquid medium.

Experiment [4] relates to Klebsiella pneumoniae. Nature of the experiment: Antibacterial activity against Klebsiella pneumoniae MTCC 109 after 18 hrs by TTC staining based broth microdilution method. To be noted: MTCC 109, 18 h. Put shortly: as §2

The structures appear in SMILES notation. Converted amounts (≈) assume the structure as drawn.

For orientation: MIC means the lowest concentration that inhibits growth of the organism. A low value points to a more susceptible organism. As for `COc1ccc(C(c2c(C)[nH][nH]c2=O)C2C(=O)NC(=O)NC2=O)cc1OC` (stereo unspecified), the inhibition zone (IZ) with Streptococcus pyogenes was 17 mm; in the experiment with Salmonella enterica, 10 mm; in the experiment on Escherichia coli, 16 mm; with Bacillus cereus [1], 15 mm; in the experiment on Klebsiella pneumoniae [2] it was 21 mm. For the same compound, the figures for the minimum inhibitory concentration (MIC) against Bacillus cereus [3] and against Klebsiella pneumoniae [4] were 780 µg/mL (≈ 2080 µM) and 390 µg/mL (≈ 1040 µM), respectively.
Take `Cc1[nH][nH]c(=O)c1C(c1cccc(F)c1)C1C(=O)NC(=O)NC1=O` (stereo unspecified): the inhibition zone (IZ) amounted to 15 mm in the experiment on Streptococcus pyogenes; 11 mm in the experiment with Salmonella enterica; 15 mm in the experiment on Escherichia coli; 15 mm with Bacillus cereus [1]; 20 mm in the experiment on Klebsiella pneumoniae [2]. Further, the minimum inhibitory concentration (MIC) turned out to be 780 µg/mL (≈ 2350 µM) against Bacillus cereus [3] and 390 µg/mL (≈ 1170 µM) against Klebsiella pneumoniae [4].
With `COc1ccc(C(c2c(C)[nH][nH]c2=O)C2C(=O)NC(=O)NC2=O)cc1` (stereo unspecified), the inhibition zone (IZ) was determined as 13 mm with Streptococcus pyogenes; 11 mm in the experiment with Salmonella enterica; 14 mm in the experiment on Escherichia coli; 14 mm in the experiment on Bacillus cereus [1]; 11 mm in the experiment on Klebsiella pneumoniae [2]. In addition, the MIC in the experiment with Bacillus cereus [3] is 6250 µg/mL (≈ 18200 µM); against Klebsiella pneumoniae [4], 3120 µg/mL (≈ 9060 µM).
Consider `COc1cc(C(c2c(C)[nH][nH]c2=O)C2C(=O)NC(=O)NC2=O)cc(OC)c1OC` (stereo unspecified), for which the inhibition zone (IZ) in the experiment with Streptococcus pyogenes was determined as 17 mm; in the experiment on Salmonella enterica, 11 mm; in the experiment with Escherichia coli it was 13 mm; with Bacillus cereus [1], 13 mm; in the experiment on Klebsiella pneumoniae [2], 19 mm. Besides, the MIC against Bacillus cereus [3] was determined as 1560 µg/mL (≈ 3860 µM); in the experiment with Klebsiella pneumoniae [4], 390 µg/mL (≈ 964 µM).
As for `Cc1ccc(C(c2c(C)[nH][nH]c2=O)C2C(=O)NC(=O)NC2=O)cc1` (stereo unspecified), the inhibition zone (IZ) was determined as 11 mm in the experiment with Streptococcus pyogenes; 10 mm in the experiment on Salmonella enterica; 12 mm in the experiment with Escherichia coli; 12 mm in the experiment on Bacillus cereus [1]; 10 mm with Klebsiella pneumoniae [2]. Further, the results for the MIC against Bacillus cereus [3] and against Klebsiella pneumoniae [4] were 6250 µg/mL (≈ 19000 µM) and 3120 µg/mL (≈ 9500 µM), respectively.
With `Cc1[nH][nH]c(=O)c1C(c1cccc([N+](=O)[O-])c1)C1C(=O)NC(=O)NC1=O` (stereo unspecified), the inhibition zone (IZ) in the experiment with Streptococcus pyogenes was 14 mm; with Salmonella enterica, 10 mm; in the experiment with Escherichia coli it was 11 mm; with Bacillus cereus [1] it was 13 mm; in the experiment on Klebsiella pneumoniae [2] it was 15 mm. Moreover, the MIC with Bacillus cereus [3] worked out at 1560 µg/mL (≈ 4340 µM); in the experiment with Klebsiella pneumoniae [4] it was 780 µg/mL (≈ 2170 µM).
`Cc1[nH][nH]c(=O)c1C(c1ccc(Br)cc1)C1C(=O)NC(=O)NC1=O` (stereo unspecified): the inhibition zone (IZ) in the experiment on Streptococcus pyogenes is 17 mm; in the experiment on Salmonella enterica it was 10 mm; in the experiment with Escherichia coli, 15 mm; in the experiment on Bacillus cereus [1] it was 15 mm; in the experiment with Klebsiella pneumoniae [2], 15 mm. Further, the MIC with Bacillus cereus [3] and in the experiment on Klebsiella pneumoniae [4] was 780 µg/mL (≈ 1980 µM) throughout.
Regarding `O=C(N[C@H](CO)[C@H](O)c1ccc([N+](=O)[O-])cc1)C(Cl)Cl` [CHLORAMPHENICOL], the inhibition zone (IZ) was 36 mm with Streptococcus pyogenes; 17 mm with Salmonella enterica; 35 mm in the experiment with Escherichia coli; 22 mm in the experiment with Bacillus cereus [1]; 33 mm in the experiment on Klebsiella pneumoniae [2]. For the same compound, the MIC in the experiment with Bacillus cereus [3] and in the experiment on Klebsiella pneumoniae [4] was 90 µg/mL (≈ 279 µM) each time.

The record behind these values is ChEMBL document CHEMBL4152354, “A reusable magnetic nickel nanoparticle based catalyst for the aqueous synthesis of diverse heterocycles and their evaluation as potential anti-bacterial agent” (2018).
